Results: paper PMC9933479 (ACS Omega, 2023)
Where two headings read alike, the source gives them in different places.

How the values were obtained:
Test in all cases: MTT assay, cytotoxicity/growth inhibition
A549 (lung carcinoma) = format: cell-based, human; conditions: for inhibition at 20 µM / IC50: Homo sapiens; for inhibition at 20 µM: A549, 48 h; for IC50: A549
Outline: (§1)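 Cells were grown in RPMI (A549, HCT-116, PC-3) or DMEM (MCF-7) with 10% FBS at 37 °C and 5% CO2. Seeding per well was […] and PC-3 8 × 10^4 cells. […] MTT 250 μg/mL, 4 h; DMSO; A570; triplicate; mean ± SE.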

[1] = test system: PC-3 (prostate carcinoma); format: cell-based; conditions: Homo sapiens; for inhibition at 20 µM: 48 h, read-out: Cytotoxic Activity (% Growth Inhibition)
Outline: as §1

MCF-7 (breast carcinoma) = format: cell-based; conditions: Homo sapiens; for inhibition at 20 µM: MCF7, 48 h, read-out: Cytotoxic Activity (% Growth Inhibition); for IC50: MCF7
Outline: as §1

[2] = test system: HCT-116 (colon carcinoma); format: cell-based; conditions: Homo sapiens; for inhibition at 20 µM: HCT-116, 48 h, read-out: Cytotoxic Activity (% Growth Inhibition); for IC50: HCT-116
Outline: as §1

[3] = read-out: Cytotoxic Activity (% Growth Inhibition), A549, 20 μM concentration, MTT, 48 h

SMILES | inhibition at 20 µM (A549 (lung carcinoma); read-out: Cytotoxic Activity (% Growth Inhibition)) | inhibition at 20 µM [1] | inhibition at 20 µM (MCF-7 (breast carcinoma)) | inhibition at 20 µM [2] | IC50 (A549 (lung carcinoma)) | inhibition at 20 µM (A549 (lung carcinoma); [3]) | IC50 [1] | IC50 (MCF-7 (breast carcinoma)) | IC50 [2] | potency relative to andrographolide (times / fold more potent) (A549 (lung carcinoma); A549, ratio of IC50 values)
C[C@@]12COC(c3ccccc3)O[C@@H]1CC[C@]1(C)C2CC=C(COC(=O)Cc2ccccc2)[C@H]1/C=C/C1=CCOC1=O (stereo partly drawn) [Compound 8o, ((4aR,6aR,7S,10bR)-6a,10b-Dimethyl-7-((E)-2-(2-oxo-2,5-dihydrofuran-3-yl)vinyl)-3-phenyl-4a,5,6,6a,7,10,10a,10b-octahydro-1H-naphtho[2,1-d][1,3]dioxin-8-yl)methyl 2-Phenylacetate] | 20.13 ± 0.02% | 0% | 32.09 ± 0.08% | 24.97 ± 0.16% |  |  |  |  |  | 
C[C@@]12COC(c3ccccc3)O[C@@H]1CC[C@]1(C)C2CC=C(COC(=O)Cc2ccc(F)cc2)[C@H]1/C=C/C1=CCOC1=O (stereo partly drawn) [Compound 8p, ((4aR,6aR,7S,10bR)-6a,10b-Dimethyl-7-((E)-2-(2-oxo-2,5-dihydrofuran-3-yl)vinyl)-3-phenyl-4a,5,6,6a,7,10,10a,10b-octahydro-1H-naphtho[2,1-d][1,3]dioxin-8-yl)methyl 2-(4-Fluorophenyl)acetate] |  | 77 ± 0.86% | 0% | 20.6 ± 0.95% | > 20 µM | 17 ± 1.7% | 8 µM | > 20 µM | > 20 µM | 
C[C@@]12COC(c3ccccc3)O[C@@H]1CC[C@]1(C)C2CC=C(COC(=O)Cc2ccc(Cl)cc2)[C@H]1/C=C/C1=CCOC1=O (stereo partly drawn) [Compound 8q, ((4aR,6aR,7S,10bR)-6a,10b-Dimethyl-7-((E)-2-(2-oxo-2,5-dihydrofuran-3-yl)vinyl)-3-phenyl-4a,5,6,6a,7,10,10a,10b-octahydro-1H-naphtho[2,1-d][1,3]dioxin-8-yl)methyl 2-(4-Chlorophenyl)acetate] |  | 39 ± 0.82% | 46 ± 0.72% | 36.1 ± 0.96% |  | 11 ± 1% |  |  |  | 
C[C@@]12COC(c3ccccc3)O[C@@H]1CC[C@]1(C)C2CC=C(COC(=O)Cc2ccc(I)cc2)[C@H]1/C=C/C1=CCOC1=O (stereo partly drawn) [Compound 8r, ((4aR,6aR,7S,10bR)-6a,10b-Dimethyl-7-((E)-2-(2-oxo-2,5-dihydrofuran-3-yl)vinyl)-3-phenyl-4a,5,6,6a,7,10,10a,10b-octahydro-1H-naphtho[2,1-d][1,3]dioxin-8-yl)methyl 2-(4-Iodophenyl)acetate] |  | 77 ± 0.48% | 42 ± 0.69% | 22.1 ± 0.58% | > 20 µM | 2.9 ± 0.69% | 5.8 µM | > 20 µM | > 20 µM | 
COc1ccc(CC(=O)OCC2=CCC3[C@]4(C)COC(c5ccccc5)O[C@@H]4CC[C@@]3(C)[C@@H]2/C=C/C2=CCOC2=O)cc1 (stereo partly drawn) [Compound 8s, ((4aR,6aR,7S,10bR)-6a,10b-Dimethyl-7-((E)-2-(2-oxo-2,5-dihydrofuran-3-yl)vinyl)-3-phenyl-4a,5,6,6a,7,10,10a,10b-octahydro-1H-naphtho[2,1-d][1,3]dioxin-8-yl)methyl 2-(4-Methoxyphenyl)acetate] |  | 75 ± 0.93% | 54 ± 0.53% | 22.1 ± 0.44% | 6.6 µM | 78 ± 0.97% | 5.9 µM | 16.9 µM | > 20 µM | 
Cc1ccc(CC(=O)OCC2=CCC3[C@]4(C)COC(c5ccccc5)O[C@@H]4CC[C@@]3(C)[C@@H]2/C=C/C2=CCOC2=O)cc1 (stereo partly drawn) [Compound 8t, ((4aR,6aR,7S,10bR)-6a,10b-Dimethyl-7-((E)-2-(2-oxo-2,5-dihydrofuran-3-yl)vinyl)-3-phenyl-4a,5,6,6a,7,10,10a,10b-octahydro-1H-naphtho[2,1-d][1,3]dioxin-8-yl)methyl 2-(p-Tolyl)acetate] |  | 69.5 ± 0.74% | 27 ± 0.29% | 45.9 ± 0.86% |  | 48.9 ± 0.73% |  |  |  | 
COc1cc(CC(=O)OCC2=CCC3[C@]4(C)COC(c5ccccc5)O[C@@H]4CC[C@@]3(C)[C@@H]2/C=C/C2=CCOC2=O)cc(OC)c1OC (stereo partly drawn) [Compound 8u, ((4aR,6aR,7S,10bR)-6a,10b-Dimethyl-7-((E)-2-(2-oxo-2,5-dihydrofuran-3-yl)vinyl)-3-phenyl-4a,5,6,6a,7,10,10a,10b-octahydro-1H-naphtho[2,1-d][1,3]dioxin-8-yl)methyl 2-(3,4,5-Trimethoxyphenyl)acetate] |  | 70.9 ± 0.41% | 43 ± 0.28% | 10.9 ± 0.99% | 5.4 µM | 72 ± 0.54% | 9 µM | > 20 µM | > 20 µM | about 4
C[C@@]12COC(c3ccccc3)O[C@@H]1CC[C@]1(C)C2CC=C(COC(=O)Cc2ccc(Cl)c(Cl)c2)[C@H]1/C=C/C1=CCOC1=O (stereo partly drawn) [Compound 8v, ((4aR,6aR,7S,10bR)-6a,10b-Dimethyl-7-((E)-2-(2-oxo-2,5-dihydrofuran-3-yl)vinyl)-3-phenyl-4a,5,6,6a,7,10,10a,10b-octahydro-1H-naphtho[2,1-d][1,3]dioxin-8-yl)methyl 2-(3,4-Dichlorophenyl)acetate] |  | 70.3 ± 0.54% | 34 ± 0.28% | 12.5 ± 0.78% | > 20 µM | 41.6 ± 0.98% | 8.4 µM | > 20 µM | > 20 µM | 
CCCCCCCC(=O)OCC1=CCC2[C@]3(C)COC(c4ccccc4)O[C@@H]3CC[C@@]2(C)[C@@H]1/C=C/C1=CCOC1=O (stereo partly drawn) [Compound 8w, ((4aR,6aR,7S,10bR)-6a,10b-Dimethyl-7-((E)-2-(2-oxo-2,5-dihydrofuran-3-yl)vinyl)-3-phenyl-4a,5,6,6a,7,10,10a,10b-octahydro-1H-naphtho[2,1-d][1,3]dioxin-8-yl)methyl Octanoate] |  | 49 ± 0.85% | 51 ± 0.96% | 40.5 ± 0.91% | 8.4 µM | 70.7 ± 0.73% | > 20 µM | 20 µM | > 20 µM | 
CCCCCCCCCC(=O)OCC1=CCC2[C@]3(C)COC(c4ccccc4)O[C@@H]3CC[C@@]2(C)[C@@H]1/C=C/C1=CCOC1=O (stereo partly drawn) [Compound 8x, ((4aR,6aR,7S,10bR)-6a,10b-Dimethyl-7-((E)-2-(2-oxo-2,5-dihydrofuran-3-yl)vinyl)-3-phenyl-4a,5,6,6a,7,10,10a,10b-octahydro-1H-naphtho[2,1-d][1,3]dioxin-8-yl)methyl Decanoate] |  | 39 ± 0.24% | 45 ± 0.98% | 50.1 ± 0.4% |  | 49.7 ± 0.79% |  |  |  | 
CCCCCCCCCCCC(=O)OCC1=CCC2[C@]3(C)COC(c4ccccc4)O[C@@H]3CC[C@@]2(C)[C@@H]1/C=C/C1=CCOC1=O (stereo partly drawn) [Compound 8y, ((4aR,6aR,7S,10bR)-6a,10b-Dimethyl-7-((E)-2-(2-oxo-2,5-dihydrofuran-3-yl)vinyl)-3-phenyl-4a,5,6,6a,7,10,10a,10b-octahydro-1H-naphtho[2,1-d][1,3]dioxin-8-yl)methyl Dodecanoate] |  | 32 ± 0.66% | 51 ± 0.35% | 40.1 ± 0.8% | 11 µM | 71 ± 0.77% | > 20 µM | 20 µM | > 20 µM | 
COc1cccc(C(=O)OCC2=CCC3[C@](C)(CO)[C@H](O)CC[C@@]3(C)[C@@H]2/C=C/C2=CCOC2=O)c1 (stereo partly drawn) [Compound 9b, ((1S,5R,6R,8aR)-6-Hydroxy-5-(hydroxymethyl)-5,8a-dimethyl-1-((E)-2-(2-oxo-2,5-dihydrofuran-3-yl)vinyl)-1,4,4a,5,6,7,8,8a-octahydronaphthalen-2-yl)methyl 3-Methoxybenzoate] |  | 7 ± 0.58% | 14.6 ± 0.09% | 0% |  | 39.85 ± 0.26% |  |  |  | 
C[C@]1(CO)C2CC=C(COC(=O)c3cccc(F)c3)[C@@H](/C=C/C3=CCOC3=O)[C@]2(C)CC[C@H]1O (stereo partly drawn) [Compound 9c, ((1S,5R,6R,8aR)-6-Hydroxy-5-(hydroxymethyl)-5,8a-dimethyl-1-((E)-2-(2-oxo-2,5-dihydrofuran-3-yl)vinyl)-1,4,4a,5,6,7,8,8a-octahydronaphthalen-2-yl)methyl 3-Fluorobenzoate] |  | 0% | 1.54 ± 0.03% | 14.8 ± 0.17% |  | 42.92 ± 0.27% |  |  |  | 
C[C@]1(CO)C2CC=C(COC(=O)c3cccc(Cl)c3)[C@@H](/C=C/C3=CCOC3=O)[C@]2(C)CC[C@H]1O (stereo partly drawn) [Compound 9d, ((1S,5R,6R,8aR)-6-Hydroxy-5-(hydroxymethyl)-5,8a-dimethyl-1-((E)-2-(2-oxo-2,5-dihydrofuran-3-yl)vinyl)-1,4,4a,5,6,7,8,8a-octahydronaphthalen-2-yl)methyl 3-Chlorobenzoate] |  | 0% | 10.02 ± 0.02% | 30.21 ± 0.15% |  | 49.19 ± 0.2% |  |  |  | 
C[C@]1(CO)C2CC=C(COC(=O)c3cccc(Br)c3)[C@@H](/C=C/C3=CCOC3=O)[C@]2(C)CC[C@H]1O (stereo partly drawn) [Compound 9e, ((1S,5R,6R,8aR)-6-Hydroxy-5-(hydroxymethyl)-5,8a-dimethyl-1-((E)-2-(2-oxo-2,5-dihydrofuran-3-yl)vinyl)-1,4,4a,5,6,7,8,8a-octahydronaphthalen-2-yl)methyl 3-Bromobenzoate] |  | 0% | 1.93 ± 0.1% | 14.1 ± 0.24% |  | 50.55 ± 0.17% |  |  |  | 
C[C@]1(CO)C2CC=C(COC(=O)c3cccc(I)c3)[C@@H](/C=C/C3=CCOC3=O)[C@]2(C)CC[C@H]1O (stereo partly drawn) [Compound 9f, ((1S,5R,6R,8aR)-6-Hydroxy-5-(hydroxymethyl)-5,8a-dimethyl-1-((E)-2-(2-oxo-2,5-dihydrofuran-3-yl)vinyl)-1,4,4a,5,6,7,8,8a-octahydronaphthalen-2-yl)methyl 3-Iodobenzoate] |  | 49 ± 1% | 21.75 ± 0.06% | 0% |  | 58 ± 0.15% |  |  |  | 
